The text below walks through data of ChEMBL document CHEMBL1134445, “Design and synthesis of potent C(2)-symmetric diol-based HIV-1 protease inhibitors: effects of fluoro substitution” (J Med Chem, 2001).

For experiment [1], the target named is Human immunodeficiency virus type 1 protease (Human immunodeficiency virus 1, UniProt Q72874). The experiment is described as follows: Inhibitory concentration against HIV-1 protease. The method, boiled down:
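Recombinant HIV-1 protease, cloned and expressed in Escherichia coli; inhibition measured by fluorometric assay and reported as Ki.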

The target in experiment [2] is Human immunodeficiency virus type 1 protease (Human immunodeficiency virus 1) (UniProt Q72874). The experiment is described as follows: Anti-HIV-1 activity against mutant HIV-1 in MT-4 cells (mutation selected with saquinavir). In kind it is functional, cell-based. The settings on record: MT4. In a few lines:
(§1)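 Resistant HIV-1 IIIb raised in MT4 cells: started at sub-ED50 drug with 20-50 TCID50 virus, p24 in supernatant tracked, cell-free virus passaged at 5-fold rising drug levels until growing above 50-fold wild-type ED50; these supernatants served as stocks. ED50 then determined in MT4 cells by XTT cytopathic-effect assay.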

The target is the same in experiment [3]. The experiment is described as follows: Anti-HIV-1 activity against mutant HIV-1 in MT-4 cells (mutation selected with nelfinavir). In kind it is functional, cell-based. The settings on record: MT4. The method, boiled down: as §1
Experiment [4] has the same target. The experiment is described as follows: Anti-HIV-1 activity against Wild type virus in MT-4 cells. The format is functional, cell-based. The settings on record: MT4. The method, boiled down: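 MT4 cells infected with HIV-1; in vitro antiviral ED50 derived from colorimetric XTT read-out of virus cytopathic effect.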
Experiment [5] has the same target. The experiment is described as follows: Anti-HIV-1 activity against mutant HIV-1 in MT-4 cells (mutation selected with compound 1). The format is functional, cell-based. The settings on record: MT4. In a few lines: as §1
The target is the same in experiment [6]. The experiment is described as follows: Anti-HIV-1 activity against mutant HIV-1 in MT-4 cells (mutation selected with ritonavir). The conditions noted are these: MT4. In kind it is functional, cell-based. In a few lines: as §1
Experiment [7] deals with Human immunodeficiency virus 1. The experiment is described as follows: Anti-HIV-1 activity against Wild type virus. in MT-4 cells. In kind it is functional. The settings on record: Human immunodeficiency virus 1, MT4; read-out: ED50 (the source's name). The method, boiled down: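 Antiviral ED50 determined in MT4 cells infected with HIV-1; cytopathogenic effect read out by colorimetric XTT assay.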

As to `CNC(=O)[C@@H](NC(=O)[C@H](OCc1ccc(F)c(F)c1)[C@H](O)[C@@H](O)[C@@H](OCc1ccc(F)c(F)c1)C(=O)N[C@H](C(=O)NC)C(C)C)C(C)C`, the Ki (commonly the equilibrium dissociation constant of an inhibitor or competing ligand from its target) in experiment [1] was 1.98 nM. In addition, the ED50 stood at 810 nM in experiment [2]; 850 nM in experiment [3]; 670 nM in experiment [4]; 2840 nM in experiment [5]; 1220 nM in experiment [6].
On to `O=C(NC1c2ccccc2C[C@H]1O)[C@H](OCc1cc(F)cc(F)c1)[C@H](O)[C@@H](O)[C@@H](OCc1cc(F)cc(F)c1)C(=O)N[C@H]1c2ccccc2C[C@H]1O` (some centres undefined), for which the Ki in experiment [1] was 5 nM. For the same compound, the ED50 in experiment [2] stood at 90 nM; in experiment [3], 240 nM; in experiment [4], 50 nM; in experiment [5], 230 nM; in experiment [6] it was 1060 nM.
In turn, `CNC(=O)[C@@H](NC(=O)[C@H](OCc1cc(F)ccc1F)[C@H](O)[C@@H](O)[C@@H](OCc1cc(F)ccc1F)C(=O)N[C@H](C(=O)NC)C(C)C)C(C)C` had a Ki in experiment [1] of 1.98 nM. Moreover, the ED50 in experiment [2] is 1380 nM; in experiment [3], 1380 nM; in experiment [4] it was 650 nM; in experiment [5] it was 10700 nM; in experiment [6], 10900 nM.
Take `O=C(NC1c2ccccc2C[C@H]1O)[C@H](OCc1ccccc1)[C@H](O)[C@@H](O)[C@@H](OCc1ccccc1)C(=O)N[C@H]1c2ccccc2C[C@H]1O` (some centres undefined): the Ki in experiment [1] turned out to be 1.22 nM. For the same compound, the ED50 was 70 nM in experiment [2]; 100 nM in experiment [3]; 100 nM in experiment [4]; 460 nM in experiment [5]; 1280 nM in experiment [6].
On to `O=C(NC1c2ccccc2C[C@H]1O)[C@H](OCc1cc(F)ccc1F)[C@H](O)[C@@H](O)[C@@H](OCc1cc(F)ccc1F)C(=O)N[C@H]1c2ccccc2C[C@H]1O` (some centres undefined), for which the Ki in experiment [1] came to 3.29 nM. For the same compound, the ED50 amounted to 80 nM in experiment [2]; 100 nM in experiment [3]; 20 nM in experiment [4]; 160 nM in experiment [5]; 710 nM in experiment [6].
In the case of `O=C(NC1c2ccccc2C[C@H]1O)[C@H](OCc1ccc(F)cc1F)[C@H](O)[C@@H](O)[C@@H](OCc1ccc(F)cc1F)C(=O)N[C@H]1c2ccccc2C[C@H]1O` (some centres undefined), in experiment [1], the Ki worked out at 1.65 nM. The ED50 in experiment [2] worked out at 370 nM; in experiment [3], 250 nM; in experiment [4] it was 110 nM; in experiment [5], 670 nM; in experiment [6], 1730 nM.
`CNC(=O)[C@@H](NC(=O)[C@H](OCc1cc(F)cc(F)c1)[C@H](O)[C@@H](O)[C@@H](OCc1cc(F)cc(F)c1)C(=O)N[C@H](C(=O)NC)C(C)C)C(C)C` gave an inhibition constant Ki in experiment [1] of 1.98 nM. For the same compound, the ED50 in experiment [2] was determined as 1640 nM; in experiment [3], 340 nM; in experiment [4] it was 420 nM; in experiment [5], 1320 nM; in experiment [6] it was 1400 nM.
`CNC(=O)[C@@H](NC(=O)[C@H](OCc1ccccc1F)[C@H](O)[C@@H](O)[C@@H](OCc1ccccc1F)C(=O)N[C@H](C(=O)NC)C(C)C)C(C)C` displayed a Ki in experiment [1] of 1.92 nM. The ED50 in experiment [2] is 630 nM; in experiment [3], 1150 nM; in experiment [4] it was 280 nM; in experiment [5], 9340 nM; in experiment [6], 7450 nM.
`CNC(=O)[C@@H](NC(=O)[C@H](OCc1ccc(F)cc1F)[C@H](O)[C@@H](O)[C@@H](OCc1ccc(F)cc1F)C(=O)N[C@H](C(=O)NC)C(C)C)C(C)C` registered a Ki in experiment [1] of 1.12 nM. For the same compound, the ED50 in experiment [2] was 1170 nM; in experiment [3], 480 nM; in experiment [4], 720 nM; in experiment [5], 3350 nM; in experiment [6], 1890 nM.
`CNC(=O)[C@@H](NC(=O)[C@H](OCc1cccc(F)c1)[C@H](O)[C@@H](O)[C@@H](OCc1cccc(F)c1)C(=O)N[C@H](C(=O)NC)C(C)C)C(C)C` yielded a Ki in experiment [1] of 1.83 nM. Further, the ED50 in experiment [2] turned out to be 1040 nM; in experiment [3], 1100 nM; in experiment [4], 680 nM; in experiment [5], 1840 nM; in experiment [6] it was 1690 nM.
On to `O=C(NC1c2ccccc2C[C@H]1O)[C@H](OCc1cccc(F)c1F)[C@H](O)[C@@H](O)[C@@H](OCc1cccc(F)c1F)C(=O)N[C@H]1c2ccccc2C[C@H]1O` (some centres undefined), for which the affinity in experiment [1], expressed as Ki, was 4 nM. Moreover, the ED50 is 50 nM in experiment [2]; 60 nM in experiment [3]; 30 nM in experiment [4]; 240 nM in experiment [5]; 880 nM in experiment [6].
`O=C(NC1c2ccccc2C[C@H]1O)[C@H](OCc1ccccc1F)[C@H](O)[C@@H](O)[C@@H](OCc1ccccc1F)C(=O)N[C@H]1c2ccccc2C[C@H]1O` (some centres undefined): the affinity in experiment [1], expressed as Ki, was 3.26 nM. In addition, the ED50 came out at 80 nM in experiment [2]; 210 nM in experiment [3]; 50 nM in experiment [4]; 270 nM in experiment [5]; 510 nM in experiment [6].
Compound `CNC(=O)[C@@H](NC(=O)[C@H](OCc1cccc(F)c1F)[C@H](O)[C@@H](O)[C@@H](OCc1cccc(F)c1F)C(=O)N[C@H](C(=O)NC)C(C)C)C(C)C` showed a Ki in experiment [1] of 1.28 nM. Moreover, the ED50 in experiment [2] came out at 1110 nM; in experiment [3] it was 340 nM; in experiment [4], 660 nM; in experiment [5], 1540 nM; in experiment [6], 2260 nM.
With `CNC(=O)[C@@H](NC(=O)[C@H](OCc1ccccc1)[C@H](O)[C@@H](O)[C@@H](OCc1ccccc1)C(=O)N[C@H](C(=O)NC)C(C)C)C(C)C`, affinity in experiment [1] was put at a Ki of 0.8 nM. Also, the ED50 in experiment [2] was 6100 nM; in experiment [3], above 15000 nM; in experiment [5], 8130 nM; in experiment [6], above 15000 nM. Moreover, the EC50 in experiment [7] turned out to be 1320 nM.
`CNC(=O)[C@@H](NC(=O)[C@H](OCc1ccc(F)cc1)[C@H](O)[C@@H](O)[C@@H](OCc1ccc(F)cc1)C(=O)N[C@H](C(=O)NC)C(C)C)C(C)C` gave a Ki in experiment [1] of 1.79 nM. The ED50 in experiment [2] was found to be 3650 nM; in experiment [3], 1320 nM; in experiment [4], 1170 nM; in experiment [5], 7820 nM; in experiment [6], 970 nM.
Turning to `CC(C)c1nc(CN(C)C(=O)N[C@H](C(=O)N[C@@H](Cc2ccccc2)C[C@H](O)[C@H](Cc2ccccc2)NC(=O)OCc2cncs2)C(C)C)cs1`, the ED50 in experiment [2] was 410 nM; in experiment [3] it was 150 nM; in experiment [4], 60 nM; in experiment [5] it was 980 nM; in experiment [6] it was 2470 nM.
Compound `O=C(NC1c2ccccc2C[C@H]1O)[C@H](OCc1ccc(F)c(F)c1)[C@H](O)[C@@H](O)[C@@H](OCc1ccc(F)c(F)c1)C(=O)N[C@H]1c2ccccc2C[C@H]1O` (some centres undefined) had a Ki in experiment [1] of 3.9 nM. Further, the ED50 in experiment [2] turned out to be 160 nM; in experiment [3], 300 nM; in experiment [4], 130 nM; in experiment [5], 1050 nM; in experiment [6], 1300 nM.
Consider `O=C(NC1c2ccccc2C[C@H]1O)[C@H](OCc1ccc(F)cc1)[C@H](O)[C@@H](O)[C@@H](OCc1ccc(F)cc1)C(=O)N[C@H]1c2ccccc2C[C@H]1O` (some centres undefined), for which, in experiment [1], the Ki was 5.39 nM. Besides, the ED50 was 560 nM in experiment [3], 250 nM in experiment [4], 1130 nM in experiment [5] and 1130 nM in experiment [6].
Regarding `CC(C)(C)NC(=O)[C@@H]1C[C@@H]2CCCC[C@@H]2CN1C[C@@H](O)[C@H](Cc1ccccc1)NC(=O)[C@H](CC(N)=O)NC(=O)c1ccc2ccccc2n1`, the ED50 worked out at 80 nM in experiment [2]; 30 nM in experiment [3]; 10 nM in experiment [4]; 10 nM in experiment [5]; 10 nM in experiment [6].
In turn, `O=C(NC1c2ccccc2C[C@H]1O)[C@H](OCc1cccc(F)c1)[C@H](O)[C@@H](O)[C@@H](OCc1cccc(F)c1)C(=O)N[C@H]1c2ccccc2C[C@H]1O` (some centres undefined) showed a Ki in experiment [1] of 7.13 nM. Further, the ED50 in experiment [2] is 950 nM; in experiment [3] it was 210 nM; in experiment [4], 60 nM; in experiment [5] it was 180 nM; in experiment [6], 530 nM.
Consider `CNC(=O)[C@@H](NC(=O)[C@H](OCc1c(F)cccc1F)[C@H](O)[C@@H](O)[C@@H](OCc1c(F)cccc1F)C(=O)N[C@H](C(=O)NC)C(C)C)C(C)C`, for which the Ki in experiment [1] amounted to 1.73 nM. The ED50 is 8140 nM in experiment [2]; 7140 nM in experiment [3]; 1350 nM in experiment [4]; above 15000 nM in experiment [5]; above 15000 nM in experiment [6].
`O=C(NC1c2ccccc2C[C@H]1O)[C@H](OCc1c(F)cccc1F)[C@H](O)[C@@H](O)[C@@H](OCc1c(F)cccc1F)C(=O)N[C@H]1c2ccccc2C[C@H]1O` (some centres undefined) showed a Ki in experiment [1] of 1.64 nM. In addition, the ED50 amounted to 130 nM in experiment [2]; 250 nM in experiment [3]; 60 nM in experiment [4]; 310 nM in experiment [5]; 1390 nM in experiment [6].
Turning to `Cc1c(O)cccc1C(=O)N[C@@H](CSc1ccccc1)[C@H](O)CN1C[C@H]2CCCC[C@H]2C[C@H]1C(=O)NC(C)(C)C`, the ED50 in experiment [2] stood at 120 nM; in experiment [3], 2440 nM; in experiment [4], 20 nM; in experiment [5], 70 nM; in experiment [6] it was 110 nM.
